In ChEMBL document CHEMBL4261552, “4-Hydroxy-N-[3,5-bis(trifluoromethyl)phenyl]-1,2,5-thiadiazole-3-carboxamide: a novel inhibitor of the canonical NF-κB cascade” (Medchemcomm, 2017) one finds IC50 and Activity data, which are given here for two molecules.

The test system of assay [1] is MDA-MB-231. The assay can be described thus: Cytotoxicity against human MDA-MB-231 cells after 72 hrs by CellTox green assay. Format: cell-based. Conditions: MDA-MB-231, 72 h. In short, it runs like this: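 MDA-MB-231 cells (5×10^3/well) exposed to 0.001 - 100 µM compound or DMSO vehicle for 72 h. Membrane-integrity loss read by CellTox green fluorescence. IC50 taken by nonlinear regression; mean ± SD of three independent experiments.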

The target in assay [2] is T1, Inhibitor of nuclear factor kappa-B kinase subunit alpha (Homo sapiens, UniProt O15111).
T1 sequence (O15111 whole entry): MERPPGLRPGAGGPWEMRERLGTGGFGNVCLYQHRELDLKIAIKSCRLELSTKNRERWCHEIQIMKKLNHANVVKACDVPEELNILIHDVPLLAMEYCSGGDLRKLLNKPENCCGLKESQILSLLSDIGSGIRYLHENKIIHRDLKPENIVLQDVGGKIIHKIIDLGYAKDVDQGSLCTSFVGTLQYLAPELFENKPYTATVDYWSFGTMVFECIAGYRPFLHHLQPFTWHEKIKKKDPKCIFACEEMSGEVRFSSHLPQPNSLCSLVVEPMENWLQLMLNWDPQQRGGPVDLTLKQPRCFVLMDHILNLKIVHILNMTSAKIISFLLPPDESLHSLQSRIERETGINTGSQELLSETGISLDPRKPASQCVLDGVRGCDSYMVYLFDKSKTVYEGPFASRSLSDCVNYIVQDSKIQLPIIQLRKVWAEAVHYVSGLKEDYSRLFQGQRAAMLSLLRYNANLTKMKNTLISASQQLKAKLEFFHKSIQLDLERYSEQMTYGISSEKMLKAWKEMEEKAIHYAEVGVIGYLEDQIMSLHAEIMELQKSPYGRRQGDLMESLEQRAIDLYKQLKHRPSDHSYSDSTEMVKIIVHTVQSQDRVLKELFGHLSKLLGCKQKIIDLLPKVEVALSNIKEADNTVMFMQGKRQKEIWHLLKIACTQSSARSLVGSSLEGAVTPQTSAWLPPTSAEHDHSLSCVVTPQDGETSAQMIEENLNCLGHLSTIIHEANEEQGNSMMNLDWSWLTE
The assay can be described thus: Inhibition of human IKKalpha using ERLLDDRHDSGLDSMKDEE as substrate after 60 mins in presence of ATP by ADP-Glo kinase assay. Background: ADP-Glo turns the ADP formed in a reaction into a luminescent signal.

Assay [3] has as its system MDA-MB-231. In words: Inhibition of constitutively activated canonical NF-kB signaling pathway in human MDA-MB-231 cells assessed as residual activity at 10 uM after 24 hrs by luciferase reporter gene assay relative to control. Format: cell-based. In short, it runs like this: (§1)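 MDA-MB-231 cells (constitutive NF-κB) nucleofected with 3 µg of NF-κB-RE firefly luciferase plus TK-Renilla plasmids (10:1), then cultured 24 h. Compound added for a further 6 h or 24 h, without stimulus. Firefly/Renilla ratio expressed as % of DMSO-treated control; mean ± SD of three independent experiments.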
For orientation: A reporter such as luciferase makes a cellular process visible.

Assay [4] has as its target Mitogen-activated protein kinase kinase kinase 14 (Homo sapiens, UniProt Q99558). The assay can be described thus: Inhibition of human NIK using AKDVDQGSLCTSFVGTLQY as substrate after 60 mins in presence of ATP by ADP-Glo kinase assay.
Assay [5] deals with MDA-MB-231. The assay can be described thus: Inhibition of constitutively activated canonical NF-kB signaling pathway in human MDA-MB-231 cells assessed as residual activity at 10 uM after 6 hrs by luciferase reporter gene assay relative to control. The class given is cell-based. The method, boiled down:
as §1

The target in assay [6] is T2, Inhibitor of nuclear factor kappa-B kinase subunit beta (Homo sapiens, UniProt O14920).
T2 sequence (O14920 whole entry): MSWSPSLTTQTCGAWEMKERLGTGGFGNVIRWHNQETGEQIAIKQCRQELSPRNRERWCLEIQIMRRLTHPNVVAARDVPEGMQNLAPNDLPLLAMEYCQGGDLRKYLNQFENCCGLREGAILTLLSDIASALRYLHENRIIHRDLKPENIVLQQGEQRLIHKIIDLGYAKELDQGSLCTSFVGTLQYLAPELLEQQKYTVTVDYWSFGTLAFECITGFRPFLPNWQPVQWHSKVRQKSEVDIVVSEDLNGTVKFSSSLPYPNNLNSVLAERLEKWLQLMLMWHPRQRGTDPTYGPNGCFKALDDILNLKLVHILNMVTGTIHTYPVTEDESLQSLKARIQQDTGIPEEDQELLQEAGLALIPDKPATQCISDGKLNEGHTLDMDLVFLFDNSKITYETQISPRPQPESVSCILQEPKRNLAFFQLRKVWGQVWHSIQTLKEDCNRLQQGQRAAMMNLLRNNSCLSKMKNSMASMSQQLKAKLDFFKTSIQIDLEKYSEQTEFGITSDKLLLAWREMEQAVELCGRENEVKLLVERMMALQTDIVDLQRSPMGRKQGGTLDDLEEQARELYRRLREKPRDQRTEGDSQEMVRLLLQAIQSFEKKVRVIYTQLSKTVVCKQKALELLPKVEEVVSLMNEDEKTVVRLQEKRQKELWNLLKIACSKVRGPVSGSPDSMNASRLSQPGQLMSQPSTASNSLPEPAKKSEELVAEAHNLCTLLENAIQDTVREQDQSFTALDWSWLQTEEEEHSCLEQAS
In words: Inhibition of IKK-beta in human Jurkat cells assessed as reduction in TNFalpha-stimulated IkBalpha degradation preincubated for 60 mins followed by TNFalpha stimulation for 20 mins by immunoblot analysis. Format: cell-based. A general note: In western blotting, separated proteins are transferred to a membrane and probed.

For assay [7], the target named is T3, Inhibitor of nuclear factor kappa-B kinase subunit epsilon (Homo sapiens, UniProt Q14164).
T3 sequence (Q14164 whole entry): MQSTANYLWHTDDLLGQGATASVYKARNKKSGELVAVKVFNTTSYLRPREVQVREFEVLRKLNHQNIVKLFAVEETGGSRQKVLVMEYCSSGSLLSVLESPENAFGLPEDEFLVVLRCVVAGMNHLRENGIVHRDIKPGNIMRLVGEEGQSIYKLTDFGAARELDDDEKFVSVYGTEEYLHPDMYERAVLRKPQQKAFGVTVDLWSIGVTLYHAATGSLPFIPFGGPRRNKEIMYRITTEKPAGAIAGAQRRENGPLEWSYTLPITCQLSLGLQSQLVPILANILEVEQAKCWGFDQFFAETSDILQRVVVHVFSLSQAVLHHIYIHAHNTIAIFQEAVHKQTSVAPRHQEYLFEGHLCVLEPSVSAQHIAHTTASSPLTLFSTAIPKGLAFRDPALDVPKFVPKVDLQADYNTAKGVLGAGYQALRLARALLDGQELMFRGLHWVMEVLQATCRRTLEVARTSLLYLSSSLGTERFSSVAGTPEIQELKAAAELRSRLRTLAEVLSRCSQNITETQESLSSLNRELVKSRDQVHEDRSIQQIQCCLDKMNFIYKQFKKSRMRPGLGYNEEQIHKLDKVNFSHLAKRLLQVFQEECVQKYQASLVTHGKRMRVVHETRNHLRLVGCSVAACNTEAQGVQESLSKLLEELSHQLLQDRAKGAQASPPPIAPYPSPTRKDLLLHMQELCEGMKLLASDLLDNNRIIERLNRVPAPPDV
The assay can be described thus: Inhibition of human IKKepsilon using ERLLDDRHDSGLDSMKDEE as substrate after 60 mins in presence of ATP by ADP-Glo kinase assay.

As a reminder, the IC50 is the concentration at which inhibition is half-maximal.

Mitogen-activated protein kinase kinase kinase 14, sequence (Q99558 whole entry): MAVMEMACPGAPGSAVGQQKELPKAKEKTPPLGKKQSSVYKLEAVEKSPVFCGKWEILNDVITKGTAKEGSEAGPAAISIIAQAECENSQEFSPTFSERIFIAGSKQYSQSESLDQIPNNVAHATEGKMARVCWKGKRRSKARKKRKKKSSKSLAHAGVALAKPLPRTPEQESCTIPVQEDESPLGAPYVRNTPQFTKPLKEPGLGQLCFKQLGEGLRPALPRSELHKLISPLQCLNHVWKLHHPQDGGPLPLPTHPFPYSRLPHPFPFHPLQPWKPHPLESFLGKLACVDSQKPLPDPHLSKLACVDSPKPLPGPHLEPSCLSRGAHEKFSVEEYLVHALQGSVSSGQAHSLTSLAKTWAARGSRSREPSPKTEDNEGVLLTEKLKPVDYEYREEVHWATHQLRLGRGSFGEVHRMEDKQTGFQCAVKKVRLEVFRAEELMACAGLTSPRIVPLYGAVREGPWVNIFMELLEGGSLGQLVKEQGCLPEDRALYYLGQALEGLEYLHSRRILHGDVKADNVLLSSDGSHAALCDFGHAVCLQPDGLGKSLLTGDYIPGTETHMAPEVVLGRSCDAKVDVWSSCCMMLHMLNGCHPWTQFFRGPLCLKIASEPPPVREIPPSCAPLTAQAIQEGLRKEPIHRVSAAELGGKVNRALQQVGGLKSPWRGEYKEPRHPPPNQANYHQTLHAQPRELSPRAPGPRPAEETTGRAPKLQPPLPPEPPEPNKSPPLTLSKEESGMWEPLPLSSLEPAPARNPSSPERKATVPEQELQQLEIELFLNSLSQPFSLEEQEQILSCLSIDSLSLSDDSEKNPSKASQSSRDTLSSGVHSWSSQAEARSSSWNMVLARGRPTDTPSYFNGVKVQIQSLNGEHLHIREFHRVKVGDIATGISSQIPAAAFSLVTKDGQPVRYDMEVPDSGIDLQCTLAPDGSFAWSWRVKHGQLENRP

`O=C(Nc1cc(C(F)(F)F)cc(C(F)(F)F)c1)c1nsnc1O`: the IC50 with MDA-MB-231 [1] was 53 µM; in assay [2], greater than 100 µM; in assay [4], greater than 100 µM; in assay [6] it was 0.143 µM; in assay [7], greater than 100 µM. In addition, the Activity came out at 63% in the assay with MDA-MB-231 [3] and 96.1% in the assay with MDA-MB-231 [5].
Consider `O=C(Nc1cc(C(F)(F)F)cc(C(F)(F)F)c1)c1cc(Cl)ccc1O` [IMD-0354], for which the IC50 in the assay with MDA-MB-231 [1] is 0.85 µM; in assay [2] it was greater than 100 µM; in assay [4], greater than 100 µM; in assay [6], 0.218 µM; in assay [7], greater than 100 µM. Also, the Activity in the assay on MDA-MB-231 [3] came out at 58.3%; in the assay on MDA-MB-231 [5], 99%.
